Columns and labels:
[1] = tested on: FRα Y175, K136 and R106 alanine mutants; experiment: saturation radioligand-binding assay, FRα Y175, K136 and R106 mutants; design: species or system human; settings: mutations of Y175, K136 and R106 (bond lengths ≥3.1 Å)
In short: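 Human FRα alanine mutants made by site-directed mutagenesis, expressed as Fc fusions in transiently transfected HEK293 cells and Ni-NTA purified. 40 nM protein captured on protein G wells (25 mM Tris pH 8.0, 150 mM NaCl, 0.1% Triton X-100) for 40 min. Ligand stripped at pH 3.5 for 1 min. Then 40 min with varied [³H]-folic acid, two washes, scintillation counting. Kd by nonlinear regression, as fold versus wild type.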

[2] = target: human FRα (Homo sapiens, UniProt P15328); experiment: saturation radioligand-binding assay with [^3H]-folic acid, wild-type FRα–Fc; settings: fully glycosylated FRα–Fc
[3] = tested on: FRα; settings: O4 replaced by an amino group; cited from earlier work
[4] = tested on: reduced folate carrier; settings: folate-binding affinity of reduced folate carrier; cited from earlier work

Chain of human FRα (P15328 23-234): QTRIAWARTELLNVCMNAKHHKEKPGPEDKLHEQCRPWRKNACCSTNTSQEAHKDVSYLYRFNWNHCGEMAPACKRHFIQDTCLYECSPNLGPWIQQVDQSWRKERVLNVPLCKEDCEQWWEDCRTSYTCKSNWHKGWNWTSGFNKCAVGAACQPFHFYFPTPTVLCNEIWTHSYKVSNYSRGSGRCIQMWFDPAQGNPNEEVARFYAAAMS

Nc1nc(=O)c2nc(CNc3ccc(C(=O)N[C@@H](CCC(=O)O)C(=O)O)cc3)cnc2[nH]1 [folic acid]
effect of the mutation on folic acid binding [1]: little effect
folic acid-binding affinity compared with the deglycosylated protein [2]: similar

CN(Cc1cnc2nc(N)nc(N)c2n1)c1ccc(C(=O)N[C@@H](CCC(=O)O)C(=O)O)cc1 [methotrexate]
affinity for FRα compared with folic acid [3]: reduced affinity

Nc1nc(=O)c2nc(CNc3ccc(C(=O)N[C@@H](CCC(=O)O)C(=O)O)cc3)cnc2[nH]1 [folate]
Km [4]: 1 to 10 µM

Nc1nc(N)c2nc(CNc3ccc(C(=O)N[C@@H](CCC(=O)O)C(=O)O)cc3)cnc2n1 [aminopterin]
affinity for FRα compared with folic acid [3]: reduced affinity

From article PMC5797940 (Nature, 2013)
